From ChEMBL document CHEMBL2390929, “New nitric oxide donating 1,2,4-triazole/oxime hybrids: synthesis, investigation of anti-inflammatory, ulceroginic liability and antiproliferative activities” (Bioorg Med Chem, 2013)

What was measured:
[1] = tested on: T47D; test: Cytotoxicity against human T47D cells assessed as cell growth at 10^-5 M after 48 hrs by SRB assay; format: functional; conditions: read-out: Activity
Outline: (§1)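 NCI-60 one-dose screen across nine tumour subpanels. Each agent added once at 10^-5 M, cultures incubated 48 h. Endpoint is sulforhodamine B protein staining read spectrophotometrically. Output is percent growth of treated cells relative to untreated controls.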

[2] = tested on: Hs-578T; test: Cytotoxicity against human Hs578T cells assessed as cell growth at 10^-5 M after 48 hrs by SRB assay; format: functional; conditions: read-out: Activity
Outline: (§2)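 NCI 60-cell-line primary one-dose screen across nine tumour subpanels. Compound added at a single concentration of 10^-5 M and cultures incubated 48 h. Endpoint was sulforhodamine B protein staining read spectrophotometrically, with growth expressed as percent of untreated control cells.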

[3] = tested on: BT-549; test: Cytotoxicity against human BT549 cells assessed as cell growth at 10^-5 M after 48 hrs by SRB assay; format: functional; conditions: BT-549, 48 h, read-out: Activity; outline: as §2
[4] = tested on: DU-145; test: Cytotoxicity against human DU145 cells assessed as cell growth at 10^-5 M after 48 hrs by SRB assay; format: functional; conditions: DU-145, 48 h, read-out: Activity; outline: as §2
[5] = tested on: MCF7; test: Cytotoxicity against human MCF7 cells assessed as cell growth at 10^-5 M after 48 hrs by SRB assay; format: functional; conditions: MCF7, 48 h, read-out: Activity; outline: as §2
[6] = tested on: SN12C; test: Cytotoxicity against human SN12C cells assessed as cell growth at 10^-5 M after 48 hrs by SRB assay; format: functional; conditions: read-out: Activity; outline: as §1
[7] = tested on: RXF 393; test: Cytotoxicity against human RXF393 cells assessed as cell growth at 10^-5 M after 48 hrs by SRB assay; format: functional; conditions: RXF 393, 48 h, read-out: Activity; outline: as §2
[8] = tested on: ACHN; test: Cytotoxicity against human ACHN cells assessed as cell growth at 10^-5 M after 48 hrs by SRB assay; format: functional; conditions: read-out: Activity; outline: as §2
[9] = tested on: OVCAR-5; test: Cytotoxicity against human OVCAR5 cells assessed as cell growth at 10^-5 M after 48 hrs by SRB assay; format: functional; conditions: OVCAR-5, 48 h, read-out: Activity; outline: as §2
[10] = tested on: OVCAR-3; test: Cytotoxicity against human OVCAR3 cells assessed as cell growth at 10^-5 M after 48 hrs by SRB assay; format: functional; conditions: OVCAR-3, 48 h, read-out: Activity; outline: as §2
[11] = tested on: SK-MEL-5; test: Cytotoxicity against human SK-MEL-5 cells assessed as cell growth at 10^-5 M after 48 hrs by SRB assay; format: functional; conditions: SK-MEL-5, 48 h, read-out: Activity; outline: as §1
[12] = tested on: SK-MEL-28; test: Cytotoxicity against human SK-MEL-28 cells assessed as cell growth at 10^-5 M after 48 hrs by SRB assay; format: functional; conditions: SK-MEL-28, 48 h, read-out: Activity; outline: as §1
[13] = tested on: U-251; test: Cytotoxicity against human U251 cells assessed as cell growth at 10^-5 M after 48 hrs by SRB assay; format: functional; conditions: U-251, 48 h, read-out: Activity; outline: as §1
[14] = tested on: SNB-19; test: Cytotoxicity against human SNB19 cells assessed as cell growth at 10^-5 M after 48 hrs by SRB assay; format: functional; conditions: SNB-19, 48 h, read-out: Activity; outline: as §1
[15] = tested on: SNB-75; test: Cytotoxicity against human SNB75 cells assessed as cell growth at 10^-5 M after 48 hrs by SRB assay; format: functional; conditions: SNB-75, 48 h, read-out: Activity; outline: as §1
[16] = tested on: SF-268; test: Cytotoxicity against human SF268 cells assessed as cell growth at 10^-5 M after 48 hrs by SRB assay; format: functional; conditions: SF-268, 48 h, read-out: Activity; outline: as §2
[17] = tested on: SF-295; test: Cytotoxicity against human SF295 cells assessed as cell growth at 10^-5 M after 48 hrs by SRB assay; format: functional; conditions: SF-295, 48 h, read-out: Activity; outline: as §2
[18] = tested on: HCT-116; test: Cytotoxicity against human HCT116 cells assessed as cell growth at 10^-5 M after 48 hrs by SRB assay; format: functional; conditions: HCT-116, 48 h, read-out: Activity; outline: as §2
[19] = tested on: COLO 205; test: Cytotoxicity against human COLO205 cells assessed as cell growth at 10^-5 M after 48 hrs by SRB assay; format: functional; conditions: COLO 205, 48 h, read-out: Activity; outline: as §2
[20] = tested on: HCC 2998; test: Cytotoxicity against human HCC2998 cells assessed as cell growth at 10^-5 M after 48 hrs by SRB assay; format: functional; conditions: HCC 2998, 48 h, read-out: Activity; outline: as §2
[21] = tested on: NCI-H23; test: Cytotoxicity against human NCI-H23 cells assessed as cell growth at 10^-5 M after 48 hrs by SRB assay; format: functional; conditions: NCI-H23, 48 h, read-out: Activity; outline: as §2
[22] = tested on: HOP-62; test: Cytotoxicity against human HOP62 cells assessed as cell growth at 10^-5 M after 48 hrs by SRB assay; format: functional; conditions: HOP-62, 48 h, read-out: Activity; outline: as §2
[23] = Cytotoxicity against human EKVX cells assessed as cell growth at 10^-5 M after 48 hrs by SRB assay; format: functional; conditions: read-out: Activity; outline: as §2
[24] = tested on: A549; test: Cytotoxicity against human A549 cells assessed as cell growth at 10^-5 M after 48 hrs by SRB assay; format: functional; conditions: A549, 48 h, read-out: Activity; outline: as §2
[25] = tested on: MOLT-4; test: Cytotoxicity against human MOLT4 cells assessed as cell growth at 10^-5 M after 48 hrs by SRB assay; format: functional; conditions: MOLT-4, 48 h, read-out: Activity; outline: as §2
[26] = tested on: Rattus norvegicus; test: Gastrointestinal toxicity in albino rat assessed as ulcer index at 0.28 mmol/kg, po (reference value: 0.60 +/- 0.05); format: organism-based; conditions: in vivo
[27] = tested on: Rattus norvegicus; test: Antiinflammatory activity in albino rat assessed as inhibition of carrageenan-induced paw edema at 0.28 mmol/kg, po after 2 hrs relative to control; format: functional
Outline: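 Adult male albino rats (120–140 g), four per group, fasted 24 h with water allowed. Test agent suspended in 0.5% w/v aqueous CMC and given orally at 0.28 mmol/kg; controls received CMC alone. After 30 min, 0.1 mL fresh 1% carrageenan in saline was injected subplantar into the right hind paw and saline into the left. Paw thickness was measured by Vernier caliper; % inhibition = [(VR−VL)control − (VR−VL)treated]/(VR−VL)control ×100. Mean ± SEM, one-way ANOVA.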

[28] = Induction of nitric oxide release in phosphate buffer at pH 7.4 at 0.1 mM after 4 hrs by Griess method in presence of 0.5 mM of N-acetylcysteine; format: physicochemical; conditions: pH 7.4, 4 h, 100 µM
Outline: (§3)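 Compound in DMF diluted to final 10^-4 M in 1:1 50 mM phosphate buffer pH 7.4/MeOH with 5×10^-4 M N-acetylcysteine, 37 °C. Aliquot mixed with Griess reagent, 10 min at room temperature, A546 read. Nitrite quantified against sodium nitrite standards (10–80 nmol/mL); NO expressed as mol/mol. n = 4 reaction mixtures per compound.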

[29] = Induction of nitric oxide release in phosphate buffer at pH 7.4 at 0.1 mM after 2 hrs by Griess method in presence of 0.5 mM of N-acetylcysteine; format: physicochemical; conditions: pH 7.4, 2 h, 100 µM; outline: as §3
[30] = Induction of nitric oxide release in phosphate buffer at pH 7.4 at 0.1 mM after 3 hrs by Griess method in presence of 0.5 mM of N-acetylcysteine; format: physicochemical; conditions: pH 7.4, 3 h, 100 µM; outline: as §3

`CCn1c(SC/C(=N/O)c2ccccc2)nnc1-c1ccc(OC)c(OC)c1` gave a growth at 10 µM [1] of 99.6%, a growth at 10 µM [2] of 92.6% and a growth at 10 µM [3] of 134%. For the same compound, the growth at 10 µM [4] was 112%, the growth at 10 µM [5] was 118% and the growth at 10 µM [6] was 99.5%. It also gave a growth at 10 µM [7] of 114%, a growth at 10 µM [8] of 103% and a growth at 10 µM [9] of 107%. For the same compound, the growth at 10 µM [10] was 106%, the growth at 10 µM [11] was 96.3% and the growth at 10 µM [12] was 103%. The growth at 10 µM [13] was 101%, the growth at 10 µM [14] was 99.9% and the growth at 10 µM [15] was 90.3%. For the same compound, the growth at 10 µM [16] was 101%, the growth at 10 µM [17] was 146% and the growth at 10 µM [18] was 108%. For the same compound, the growth at 10 µM [19] was 93.5%, the growth at 10 µM [20] was 104% and the growth at 10 µM [21] was 102%. The growth at 10 µM [22] was 85.9%, the growth at 10 µM [23] was 102% and the growth at 10 µM [24] was 95.7%. The growth at 10 µM [25] was 87.4%, the UI [26] was 1.58 and the inhibition in vivo at 280 µmol/kg [27] was 67%. The Activity [28] was 0.24 mol/mol, the Activity [29] was 0.13 mol/mol and the Activity [30] was 0.2 mol/mol.
